# In the library only some 2.9% were active in any assay of this set; here they are far more common.
# M1 ag parental: M1 agonist counterscreen hit in parental CHO-K1 cells; Fluo-8 calcium fluorescence; scaled to maximal ATP response, vehicle zero; activation, % at 3 µM; 360,000 tested, 0.48% active; in the data active = activation above about 15%;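 note: untransfected CHO-K1 host cells lacking M1 receptor as counterscreen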
# OX1R antag-1: OX1R (human) antagonism | OX1R-expressing cells, FRET antagonist read-out | O43613 | AID 485270 | 330,000 tested, 1.8% active | inhibition, % at 6.6 µM; in the data active = inhibition mostly above about 38%, no sharp cut-off; inactive = mostly below about 40%;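 note: 0% = agonist challenge alone and 100% = reference antagonist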
# Target sequence (O43613 whole entry, looked up): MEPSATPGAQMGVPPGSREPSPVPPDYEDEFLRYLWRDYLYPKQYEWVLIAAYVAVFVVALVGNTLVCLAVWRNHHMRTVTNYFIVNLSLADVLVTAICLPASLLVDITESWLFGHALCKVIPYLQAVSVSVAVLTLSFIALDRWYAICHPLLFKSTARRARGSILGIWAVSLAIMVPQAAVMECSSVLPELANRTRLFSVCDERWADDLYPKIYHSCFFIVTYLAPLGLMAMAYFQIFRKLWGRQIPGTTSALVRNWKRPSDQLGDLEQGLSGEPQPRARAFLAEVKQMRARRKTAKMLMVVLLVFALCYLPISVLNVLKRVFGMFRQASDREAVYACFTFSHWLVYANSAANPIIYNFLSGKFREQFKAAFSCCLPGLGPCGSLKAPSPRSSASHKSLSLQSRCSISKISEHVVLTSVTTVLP
# CHO parental Ca: signal in parental CHO cells, OX1R antagonist counter-screen | parental CHO-K1, ATP-induced calcium, Fluo-8 fluorescence | inhibition, % at 5.6 µM | 330,000 tested, 0.63% active | AID 463079;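 active = inhibition above that plate's mean sample inhibition plus 3 SD, cut at about 26% in these data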;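 note: 0% = ATP-challenged DMSO wells and 100% = DMSO wells without ATP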
#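 Material: Parental CHO cells | Reagent: ATP | Compound dosing: Single nominal dose of 5.6 µM per compound | Detection: Intracellular calcium via Fluo-8 no-wash fluorescent dye | Read-out: % inhibition of ATP-induced calcium mobilization | Benchmarks: Low control ATP plus DMSO, high control DMSO only | Replicates: Singlicate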
# OX1R antag-2: antagonists of human orexin 1 receptor | AID 434989 | O43613 | inhibition, % at 5 µM | 330,000 tested, 0.43% active | CHO/OX1R cells, Fluo-8 calcium fluorescence, orexin A;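 active = inhibition above its plate's threshold, mean inhibition of all tested compounds on the plate plus 3 SD, cut at about 37% in these data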;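 note: 0% = orexin A challenge wells and 100% = SB-334867-A antagonist wells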
# CHO-K1 Ca antag: counter-screen for M1 antagonists: effect in parental CHO-K1 cells; ATP-induced calcium, Fluo-8 fluorescence; AID 602250; inhibition, % at 3 µM; 360,000 tested, 0.6% active;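 active = inhibition above a per-plate cutoff, the plate's mean sample inhibition plus 3 SD, cut at about 24% in these data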;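 note: 0% = DMSO plus EC80 ATP and 100% = DMSO alone without ATP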
# M1 PAM parental: counter-screen for M1 PAMs: effect in parental CHO-K1 cells | ATP EC20, Fluo-8 calcium fluorescence; 0% at ATP EC20, 100% at ATP max | AID 602247 | activation, % at 3 µM | 360,000 tested, 0.02% active;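 active = activation above the run cutoff, the mean activation of all test compounds plus 3 SD, cut at about 40% in these data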;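 note: peak over basal fluorescence ratio in a 140 s read after ATP addition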
# OX1R Fluo8 conf: confirmation of human orexin 1 receptor antagonists | shares compounds with OX1R antag-2 | CHO/OX1R cells, orexin A calcium Fluo-8 fluorescence | inhibition, % at 5 µM | 1,100 tested, 38% active; in the data active = inhibition above about 29%;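 note: 0% = agonist challenge alone and 100% = reference antagonist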
# CHO Ca counter: counter-screen: parental CHO calcium response change, triplicate | 1,100 tested, 9.3% active | shares compounds with OX1R antag-2 | inhibition, % at 5.6 µM | parental CHO-K1, ATP-induced calcium, Fluo-8 fluorescence | AID 492965;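 active = inhibition above a per-plate limit, the mean inhibition of that plate's test compounds plus 3 SD, cut at about 25% in these data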;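 note: 0% = ATP challenge with DMSO and 100% = DMSO without ATP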
# * marks the source's active call; other numbers are inactive results; . = not tested or not shown.
SMILES,M1 ag parental,OX1R antag-1,CHO parental Ca,OX1R antag-2,CHO-K1 Ca antag,M1 PAM parental,OX1R Fluo8 conf,CHO Ca counter
CC(=O)C1C(c2ccc([N+](=O)[O-])cc2)c2c(noc2C)CC1(C)O (stereo not drawn),1,7,-23,-19,-9,13,.,.
C#CCSc1nc(-c2cccs2)ccc1C#N,0,45,-7,-14,-2,5,.,.
CC1(C)N([O-])C(c2ccccc2)=C[N+](=O)C1(C)C,0,9,-5,9,1,3,.,.
NS(=O)(=O)c1ccc(Sc2ccc3ccccc3c2)nc1,5,20,13,-1,4,-2,.,.
c1cncc(Nc2nc(-c3cccnc3)cs2)c1,1,12,-6,-14,0,-9,.,.
CC(=O)N=c1cccc(NC(C)=O)n1O,0,15,-6,86*,2,-2,0,3
O=C(O)CSc1nnc2c(n1)[nH]c1ccccc12,0,28,3,1,-12,4,.,.
CC(NS(=O)(=O)OCC(Cl)(Cl)Cl)c1ccc(Br)cc1 (stereo not drawn),1,17,-17,-15,-8,14,.,.
COCC(=O)Nc1cc(C(=O)NCC(C)C)ccc1Cl,0,6,2,32,-4,0,-3,-1
COc1ccc(S(=O)(=O)N2CCOCC2)cc1C(=O)NCC(c1ccco1)N1CCCC1 (stereo not drawn),0,3,-16,-7,10,-22,.,.
CC(=O)c1cccc(NS(=O)(=O)c2c(C(=O)N3CCOCC3)c(C)n(C)c2C)c1,1,6,-5,-12,-2,-12,.,.
O=S(=O)(Nc1c(O)ccc2ccccc12)c1ccc(F)cc1,3,41,-39,-7,-6,9,.,.
O=C(NC(=S)N1CCN(c2ccc(F)cc2)CC1)c1ccccc1,0,.,.,.,-6,12,.,.
COc1ccc(NC(=O)c2c(C)noc2C(C)C)cc1S(=O)(=O)N1CCCCC1,5,5,-15,-5,-1,-2,.,.
CC(=O)N1CCN(Cc2nc3cc(NC(=O)NC4CCCCC4)ccc3n2C)CC1,1,9,2,-5,-1,3,.,.
CCOC(=O)N/N=C/c1ccc(N(CC)CC)cc1O,0,13,5,2,-14,21,.,.
O=C(COC(=O)C1CC2CCCC(C1)C2=O)NNC(=O)c1ccccc1F (stereo not drawn),0,20,13,-1,2,-16,.,.
Cc1ccc2sc(NC(=O)CSc3nc(C)cc(C)c3C#N)nc2c1,0,20,-3,-17,-36,28,.,.
Cc1noc(C)c1COc1ccc(C(=O)OCC(=O)N2CC(=O)Nc3ccccc32)cc1,5,35,-2,82*,-32,11,76*,-7
CCOC(=O)C1(C)CCCN(C(=O)c2cccs2)C1 (stereo not drawn),1,.,.,.,-5,23,.,.
Cc1cccc(CC(Cc2nc3ccccc3[nH]2)c2nc3ccccc3[nH]2)c1 (stereo not drawn),3,7,16,36,9,-2,19,-4
CC(=O)c1cccc(NC(=O)c2ccc(N(Cc3ccccc3C)S(C)(=O)=O)cc2)c1,4,22,2,24,-9,3,22,7
COc1ccc(Cc2ccccc2C(=O)O)cc1,0,.,.,.,9,-19,.,.
Cc1ccc(NC(=O)Cn2cc(C(=O)C3CC3)c3ccccc32)c(C)c1,0,18,-7,-13,-12,4,.,.
CCCCNc1ccc(C(F)(F)F)cc1S(=O)(=O)NCCc1ccc(F)cc1,0,8,12,47,-6,1,-7,-9
SMILES,M1 ag parental,OX1R antag-1,CHO parental Ca,OX1R antag-2,CHO-K1 Ca antag,M1 PAM parental,OX1R Fluo8 conf,CHO Ca counter
Cc1cc(C)n2nc(SCc3cccc(S(=O)(=O)N(C)C)c3)nc2n1,14,14,8,-10,8,1,.,.
Cc1ccc(S(=O)(=O)N2CCOCC2)cc1NC(=O)COC(=O)CCc1c[nH]c2ccccc12,9,30,-9,32,-15,8,-2,-14
CC(C)OC(=O)CSc1nc2c(c(C3CC=CCC3)c1C#N)CCC2 (stereo not drawn),0,18,6,54*,-1,7,-11,-3
CCN(CC)c1ccc2c(c1)OC(N)=C(C#N)C2c1cccnc1 (stereo not drawn),17*,16,20,29,-10,19,8,10
CC1(Oc2ccc3ccccc3c2)CCN(Cc2ccc(OC(F)(F)F)cc2)C1 (stereo not drawn),0,.,.,.,12,-9,.,.
Cc1ccc(S(=O)(=O)CC2CSc3nnc(C)c(=O)n32)cc1 (stereo not drawn),1,9,0,-12,-17,20,.,.
O=C(CNc1ccc(Br)cc1)Nc1cccc(S(=O)(=O)N2CCCC2)c1,1,7,-12,-4,-4,-3,.,.
O=C(Nc1ncc([N+](=O)[O-])s1)c1ccco1,3,44,26,17,-6,-7,.,.
Cc1ccc(C)c(N(CC(=O)NCc2ccco2)C(=O)CCC(=O)Nc2nccs2)c1,2,21,-12,-19,-20,14,.,.
CCOc1ccccc1NC(=O)CN(c1nccs1)S(=O)(=O)c1ccc(N)cc1,0,72,-18,28,-3,5,30*,-15
Cc1ccc(-n2nnnc2SCn2nnc3ccccc3c2=O)c(C)c1,10,10,8,42*,24*,-8,12,21
CC(C)=C[C@H]1C[C@H](C)[C@H]2CC[C@H](C)c3c(O[C@@H]4OC[C@@H](O)[C@H](O)C4O)c(O)c(C)c1c32 (stereo partly drawn),0,4,-5,-18,-16,12,.,.
O=c1cc(CN2CC(O)Cc3ccc4ccccc4c32)nc2sccn12 (stereo not drawn),1,47,-12,71*,-18,20,57*,-6
COc1ccc(NS(=O)(=O)c2ccc(SC)cc2)cc1,5,7,1,57*,-1,-9,2,5
COC(=O)[C@@]12OC[C@]34[C@H]([C@@H](O)[C@@H]1O)[C@@]1(C)C(=O)C(O[C@@H]5OC(CO)[C@@H](O)[C@@H](O)[C@@H]5O)=C[C@@H](C)[C@@H]1C[C@H]3OC(=O)[C@H](OC(=O)/C=C(\C)C(C)(C)OC(C)=O)[C@@H]24 (stereo partly drawn),.,11,-7,-12,.,.,.,.
COc1ccc(C=O)c2[nH]c3c(Cl)ncnc3c12,7,.,.,.,-7,15,.,.
CCN(CC)c1ccc(-c2sc(Nc3ccccc3)n[n+]2-c2ccc(F)cc2)cc1,4,15,-11,-11,2,11,.,.

# Source: PubChem BioAssay (The Scripps Research Institute Molecular Screening Center)
